Screening data from PubChem.
The list is not random: actives were taken first. Their share in the collection is about 4.2%.
AI-2 QS modul – Vibrio harveyi AI-2 quorum sensing modulation. activity change, % at 7.5 µM. actives 0.4% (n = 300,000). Vibrio harveyi JMH597 AI-2 luminescence/OD600 ratio, 9 h; stronger effect = lower value; strain lacks LuxN and CqsS sensors; 0 = neutral-control median; in the data active = activity change below about -75%, passing the limit was not always enough; inconclusive = no clear call, values can overlap the other calls;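 also: luminescence divided by OD600 gain over 9 h not by final OD600 alone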
Cl transport mod – KCC2 (human) Cl- transport modulation. Q9H2X9. actives 2.2% (n = 190,000). KCC2 cells, thallium flux FluoZin-2 fluorescence. B-score of Tl+ flux slope (higher = more flux/activation; lower = inhibition) at 10 µM;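 active = thallium flux slope and its plate-corrected score both differing from the plate sample mean at a set confidence after two filtering rounds, in either direction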;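 also: slope of fluorescence scaled to starting intensity during 10 to 20 s after thallium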
Target sequence (Q9H2X9 whole entry, looked up): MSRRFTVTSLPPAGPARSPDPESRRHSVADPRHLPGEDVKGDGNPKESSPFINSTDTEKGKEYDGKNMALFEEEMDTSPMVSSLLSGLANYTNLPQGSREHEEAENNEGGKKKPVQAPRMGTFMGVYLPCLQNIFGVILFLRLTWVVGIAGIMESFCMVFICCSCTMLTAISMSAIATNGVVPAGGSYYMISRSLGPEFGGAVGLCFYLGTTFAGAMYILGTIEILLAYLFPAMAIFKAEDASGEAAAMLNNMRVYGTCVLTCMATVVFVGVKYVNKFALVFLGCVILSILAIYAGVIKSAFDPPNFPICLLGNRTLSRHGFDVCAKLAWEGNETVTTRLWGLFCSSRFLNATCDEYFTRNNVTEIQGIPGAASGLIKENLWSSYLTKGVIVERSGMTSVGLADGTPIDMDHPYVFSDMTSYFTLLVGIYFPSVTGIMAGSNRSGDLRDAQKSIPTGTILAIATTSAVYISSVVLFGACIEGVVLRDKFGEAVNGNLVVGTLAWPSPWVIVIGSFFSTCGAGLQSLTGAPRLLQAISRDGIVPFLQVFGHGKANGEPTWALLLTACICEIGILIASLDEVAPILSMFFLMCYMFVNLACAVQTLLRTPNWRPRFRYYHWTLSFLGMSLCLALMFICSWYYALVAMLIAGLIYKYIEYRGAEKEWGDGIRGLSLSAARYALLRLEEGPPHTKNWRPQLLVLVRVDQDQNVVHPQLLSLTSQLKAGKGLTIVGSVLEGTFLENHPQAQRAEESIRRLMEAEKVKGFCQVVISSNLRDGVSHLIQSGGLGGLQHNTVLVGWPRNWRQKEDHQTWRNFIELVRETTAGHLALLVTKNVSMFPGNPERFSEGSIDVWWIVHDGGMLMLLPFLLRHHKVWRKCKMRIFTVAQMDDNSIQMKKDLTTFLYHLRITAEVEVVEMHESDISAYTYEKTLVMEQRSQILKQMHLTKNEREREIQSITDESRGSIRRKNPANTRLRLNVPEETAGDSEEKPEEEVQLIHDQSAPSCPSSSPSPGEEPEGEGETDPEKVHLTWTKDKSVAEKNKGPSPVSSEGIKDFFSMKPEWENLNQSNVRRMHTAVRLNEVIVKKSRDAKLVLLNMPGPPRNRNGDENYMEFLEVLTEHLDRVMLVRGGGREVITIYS
KCNQ1 pot – potentiates or activates the human KCNQ1 potassium channel; CHO-K1 KCNQ1, thallium flux FluxOR fluorescence; stronger effect = higher value; B-score at 10 µM; actives 0.35% (n = 310,000);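 active = fluorescence ratio B-score, a plate-corrected score, at least three library SD, with initial intensity B-score within 5 SD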
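assay system = KCNQ1-transfected CHO-K1 cells | medium = assay buffer with matched DMSO | probe or stimulus = depolarizing K+/Tl+ stimulus, K2SO4 and Tl2SO4 each 12.5 mM in 5x stock | dosing = single dose | incubation = dye 90 min, compound 20 min, room temperature | detection = kinetic FluxOR fluorescence, 10 s baseline plus 110 s post-stimulus | evaluation = ratio B score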
KCNQ1 block – inhibitors of human KCNQ1 potassium channel | CHO-K1 KCNQ1, FluxOR thallium flux fluorescence; stronger effect = higher value | B-score at 10 µM | actives 1.3% (n = 310,000) | AID 2642;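 active = compounds whose thallium flux B-score, printed positive for inhibition, exceeds three library SD while starting fluorescence stays within three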;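 also: channel opened by potassium depolarization with thallium stimulus after 20 min compound exposure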
Mot1-301 SUMO – blocks SUMOylation pathway, rescuing yeast Mot1-301 growth. S. cerevisiae Mot1-301 growth rescue, ATP luminescence, 38.5C; percent above DMSO median, 100 means doubled. actives 1% (n = 320,000). growth rescue, % at 18.8 µM;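 active = every valid replicate shows activation above 250% relative to neutral control wells; inactive = the rest, any valid replicate at or below 250%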
hERG rescue – compounds protecting human hERG from proarrhythmic drug block. AID 1511. Q12809. actives 0.51% (n = 310,000). activation (rescue from dofetilide block), less the hit threshold, % at 10 µM. CHO-hERG, FluxOR thallium flux, dofetilide IC70 present;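 active = activation above the mean of controls blocked by dofetilide plus 5 SD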;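 also: thallium influx through hERG after potassium depolarization seen as dye fluorescence rise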
KCC2 secondary – confirmation of human KCC2 transport modulators; shares compounds with Cl transport mod; HEK293-KCC2, thallium flux, FluoZin2 fluorescence; stronger effect = higher value; normalised thallium flux (F/F0 slope) at 10 µM; actives 15% (n = 3,700);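 active = thallium flux slope above the same plate's solvent-only control mean plus 3 SD; inconclusive = the two replicate wells disagree; inactive = no significant difference from solvent-only control wells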
KCC2 bumet counter – thallium flux persisting under bumetanide in KCC2 cells, counter-screen secondary assay; shares compounds with Cl transport mod; normalized thallium flux at 10 µM; HEK293-KCC2 + bumetanide/ouabain, thallium flux FluoZin2; stronger effect = higher value; actives 49% (n = 3,700);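 active = thallium entry rate above the same plate's blocked-transporter control wells by more than 3 SD; inconclusive = the two repeat wells disagree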;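 also: raw slope of fluorescence over initial fluorescence between 10 and 20 s after thallium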
KCC2 sec2 – confirmation of human KCC2 transport modulators; actives 23% (n = 3,700); HEK293-KCC2, thallium flux FluoZin2 fluorescence; actives lie on both sides; F/F0 rise rate, 10–20 s post-thallium; normalized thallium flux at 10 µM; shares compounds with Cl transport mod;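 active = thallium flux slope more than 3 SD above or below the plate's solvent-only control mean, mostly below; inconclusive = the two repeat wells disagreed; inactive = no significant shift from solvent-only controls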
HEK counter1 – acts in parental HEK cells, KCC2 counter-screen | shares compounds with Cl transport mod | HEK293 parental cells, thallium flux FluoZin2, ouabain; baseline-ratio fluorescence slope, 10–20 s after thallium | thallium flux rate (normalised fluorescence) at 10 µM | actives 46% (n = 3,700) | AID 1716;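 active = thallium flux rate significantly above the same plate's solvent-only control wells, beyond their mean plus 3 SD; inconclusive = the two replicate wells gave conflicting results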
KCC2 retest ouab – modulates human KCC2 on retest with ouabain; shares compounds with Cl transport mod; HEK293-KCC2, thallium flux FluoZin2 fluorescence; bidirectional: low = inhibitor, high = activator; raw Tl+ flux slope (below DMSO = inhibition, above = activation) at 10 µM; actives 48% (n = 3,700);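 active = thallium flux slope beyond 3 SD from same-plate DMSO control mean in most replicates, usually higher, sometimes lower; inconclusive = repeat tests gave conflicting results; inactive = no significant difference from controls in most replicates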;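 also: slope of initial-normalized fluorescence between seconds 10 and 20 after thallium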
HEK293 Tl flux2 – parental HEK flux effect, counter-screen 2 | shares compounds with Cl transport mod | HEK293 parental, thallium flux FluoZin-2 fluorescence slope | thallium flux slope at 10 µM | actives 33% (n = 3,700);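 active = thallium flux slope above the same plate's solvent-control mean plus 3 SD in both duplicate wells; inconclusive = duplicate wells that disagreed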;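 also: run without ouabain in cells lacking the KCC2 cotransporter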
Large screens that a line does not name were inactive (follow-up assays come after a bar, where shown).

O=C1C(Cl)=C(Nc2ccccc2)C(=O)c2ccccc21	Cl transport mod 4.5 | KCC2 secondary inactive | KCC2 bumet counter inactive | KCC2 sec2 inactive | HEK counter1 inactive | KCC2 retest ouab inactive | HEK293 Tl flux2 inactive
CC(C)Oc1ccc(C(=O)Nc2ccccc2N2CCCC2)cc1	none (no result: Cl transport mod)
O=C(Nc1nnc(C2CC2)o1)c1ccc(S(=O)(=O)N2CCCc3ccccc32)cc1	Cl transport mod 4.4 | KCC2 secondary 0.012 | KCC2 bumet counter 0.025 | KCC2 sec2 inactive | HEK counter1 0.012 | KCC2 retest ouab inconclusive | HEK293 Tl flux2 inactive
Cc1ccccc1COC(=O)CNC(=O)c1sc2ccccc2c1Cl	none (no result: Cl transport mod)
Oc1ccc(-c2nc(-c3ccc(O)c(O)c3)cs2)cc1	Cl transport mod -3.5 | KCC2 secondary inactive | KCC2 bumet counter inactive | KCC2 sec2 inconclusive | HEK counter1 inactive | KCC2 retest ouab 0.014 | HEK293 Tl flux2 inactive
COc1ccc(Br)cc1/C=N/NC(=O)CN1CCN(Cc2ccccc2)CC1	none
Cn1c(=O)c2c(nc(CN3CCN(C(c4ccccc4)c4ccccc4)CC3)n2CC(N)=O)n(C)c1=O	Cl transport mod -2.6 | KCC2 secondary inactive | KCC2 bumet counter inactive | KCC2 sec2 inactive | HEK counter1 inactive | KCC2 retest ouab inactive | HEK293 Tl flux2 inconclusive
Cn1cccc1/C=N/NC(=O)c1cccnc1	Cl transport mod 3 | KCC2 secondary inactive | KCC2 bumet counter inactive | KCC2 sec2 inactive | HEK counter1 inactive | KCC2 retest ouab inactive | HEK293 Tl flux2 inactive
O=C(Oc1cc(-c2ccccc2)no1)c1ccc(Cl)cc1	Cl transport mod -5.5 | KCC2 secondary inactive | KCC2 bumet counter inactive | KCC2 sec2 inactive | HEK counter1 inactive | KCC2 retest ouab inactive | HEK293 Tl flux2 inactive
ON/C=N/C(=S)Nc1ncc(C(F)(F)F)cc1Cl	Cl transport mod 24.6, KCNQ1 pot 20, hERG rescue 14.0 | KCC2 secondary inactive | KCC2 bumet counter 0.0519 | KCC2 sec2 0.0582 | HEK counter1 0.0481 | KCC2 retest ouab 0.0523 | HEK293 Tl flux2 inconclusive
Cc1cccc(N2C(=O)CS/C2=N\NC(=O)c2ccc(Br)cc2)c1C	Cl transport mod 7.93, hERG rescue 5.6 | KCC2 secondary inactive | KCC2 bumet counter 0.0348 | KCC2 sec2 inactive | HEK counter1 0.0229 | KCC2 retest ouab 0.0343 | HEK293 Tl flux2 0.0238
CCC(C)(C)C1CCC(=NNC(=S)Nc2cccnc2)CC1 (configuration not stated)	Cl transport mod 24.1 | KCC2 secondary inactive | KCC2 bumet counter 0.0389 | KCC2 sec2 inactive | HEK counter1 0.0219 | KCC2 retest ouab 0.0423 | HEK293 Tl flux2 0.0126
COc1ccc(C2CCCN2C(=O)Nc2ccc(Cl)cc2)cc1OC (configuration not stated)	Cl transport mod -3.3 | KCC2 secondary inactive | KCC2 bumet counter inactive | KCC2 sec2 inactive | HEK counter1 inactive | KCC2 retest ouab inconclusive | HEK293 Tl flux2 inactive
CC(OC(=O)c1nc(Cl)ccc1Cl)C(=O)Nc1ccc2c(c1)OCCO2 (configuration not stated)	none (no result: Cl transport mod)
O=C(NC(=S)Nc1ccc2c(c1)OCCO2)c1cccc2ccccc12	Cl transport mod 11 | KCC2 secondary inconclusive | KCC2 bumet counter 0.086 | KCC2 sec2 inactive | HEK counter1 0.035 | KCC2 retest ouab 0.057 | HEK293 Tl flux2 0.016
CCCC/C(O)=C1\C(=O)CCCC1=NCCc1c(C)[nH]c2ccccc12	none
Cc1cccc2sc(NNC(=O)C3COc4ccccc4O3)nc12 (configuration not stated)	Cl transport mod 10 | KCC2 secondary inactive | KCC2 bumet counter 0.043 | KCC2 sec2 inactive | HEK counter1 0.017 | KCC2 retest ouab 0.035 | HEK293 Tl flux2 0.015
COc1ccc2c(c1)sc1nc(=O)ccn12	none (no result: Cl transport mod)
O=C(NC(=S)N(Cc1ccccc1)c1ccccn1)C1CC1	none
O=C(/C=C/c1ccccc1)NC(=S)NNC(=O)Cc1cccs1	Cl transport mod 6.25 | KCC2 secondary inactive | KCC2 bumet counter 0.026 | KCC2 sec2 inactive | HEK counter1 inconclusive | KCC2 retest ouab inconclusive | HEK293 Tl flux2 inactive
O=C(CN1C(=O)NC2(CCCCCC2)C1=O)N1CCC(Cc2ccccc2)CC1	Cl transport mod -4.9 | KCC2 secondary inactive | KCC2 bumet counter 0.025 | KCC2 sec2 inconclusive | HEK counter1 0.012 | KCC2 retest ouab 0.017 | HEK293 Tl flux2 inactive
Cc1ccc(-c2csc(N3CCC(C(N)=O)CC3)n2)cc1	none (no result: AI-2 QS modul, Cl transport mod, KCNQ1 pot, KCNQ1 block, hERG rescue)
Cc1ccc(CNC(=O)COC(=O)c2cccc(S(=O)(=O)N3CCCCC3)c2)cc1	none (no result: AI-2 QS modul, Cl transport mod, KCNQ1 pot, KCNQ1 block, hERG rescue)
CCCCCCCCNC(=O)C(CCC(=O)OCc1ccccc1)NC(C)=O (configuration not stated)	none (no result: Cl transport mod) | KCC2 secondary inactive | KCC2 bumet counter inactive | KCC2 sec2 0.0226 | HEK counter1 inconclusive | KCC2 retest ouab 0.013 | HEK293 Tl flux2 inactive
O=C(NCc1ccc2c(c1)OCO2)c1cc(-c2ccccc2)nn1CC1CC(c2cccnc2)=NO1 (configuration not stated)	none (no result: Cl transport mod)
Cc1ccccc1-c1nc(CS(=O)CC(=O)NCc2ccccc2)c(C)o1 (configuration not stated)	none (no result: Cl transport mod) | KCC2 secondary inactive | KCC2 bumet counter inconclusive | KCC2 sec2 0.024 | HEK counter1 inactive | KCC2 retest ouab inconclusive | HEK293 Tl flux2 inactive
